Measurements published in ChEMBL document CHEMBL4373672, “A small molecule drug conjugate (SMDC) of DUPA and a duocarmycin built on the solid phase” (Medchemcomm, 2019).

Assays:
DNA [1] = experiment: DNA alkylating activity in human LNCAP cells exhibiting increased cathepsin B activity and overexpressing GCPII assessed as reduction in cell viability incubated with GCPII binder 2-PMPA for 1 hr followed by incubation with compound for 48 hrs by MTS assay; format: functional, cell-based
In short: (§1)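 Pre-treatment of cells (3 x 10^4/100 μL) with 10 μM 2-PMPA for 1 h. Compound in DMSO was then added in triplicate at 100 μM to 0.0001 μM (10-fold steps), 48 h at 37 °C, 5% CO2; final DMSO 1%. Doxorubicin hydrochloride defined 100% inhibition. MTS reagent for 3 h, absorbance at 490 nm. Three independent runs on different passages.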

DNA [2] = experiment: DNA alkylating activity in GCPII negative human PC3 cells exhibiting increased cathepsin B activity assessed as reduction in cell viability incubated with GCPII binder 2-PMPA for 1 hr followed by incubation with compound for 48 hrs by MTS assay; format: functional; conditions: PC-3; in short: as §1
DNA [3] = experiment: DNA alkylating activity in human LNCAP cells exhibiting increased cathepsin B activity and overexpressing GCPII assessed as reduction in cell viability incubated for 72 hrs by MTS assay; format: functional, cell-based
In short: (§2)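 Cell lines from ECACC, grown in supplier-recommended media with 10% foetal calf serum and 2 mM L-glutamine, kept at 1-9 x 10^5 cells/mL, 37 °C, 5% CO2. Seeded at 3 x 10^4 cells/100 μL and exposed in triplicate to compound at 100 μM down to 0.00001 μM (10-fold steps) for 72 h; final DMSO 1%. Stocks in DMSO made fresh each day. Doxorubicin hydrochloride (10 μM) served as the 100% inhibition value. MTS reagent added for 3 h, absorbance read at 490 nm. Three independent runs on different passages; IC50 from curve fit.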

DNA [4] = experiment: DNA alkylating activity in human SKBR3 cells exhibiting increased cathepsin B activity and reduced GCPII expression assessed as reduction in cell viability incubated for 72 hrs by MTS assay; format: functional, cell-based; conditions: SK-BR-3, 72 h; in short: as §2
DNA [5] = experiment: DNA alkylating activity in human MCF7 cells exhibiting increased cathepsin B activity and overexpressing GCPII assessed as reduction in cell viability incubated for 72 hrs by MTS assay; format: functional, cell-based; conditions: MCF7, 72 h; in short: as §2
DNA [6] = experiment: DNA alkylating activity in human A549 cells exhibiting increased cathepsin B activity and overexpressing GCPII assessed as reduction in cell viability incubated for 72 hrs by MTS assay; format: functional, cell-based; conditions: A549, 72 h; in short: as §2
DNA [7] = experiment: DNA alkylating activity in human SK-MEL-28 cells exhibiting increased cathepsin B activity and overexpressing GCPII assessed as reduction in cell viability incubated for 72 hrs by MTS assay; format: functional, cell-based; conditions: SK-MEL-28, 72 h; in short: as §2
DNA [8] = experiment: DNA alkylating activity in human NCI-H292 cells exhibiting increased cathepsin B activity and overexpressing GCPII assessed as reduction in cell viability incubated for 72 hrs by MTS assay; format: functional, cell-based; conditions: NCI-H292, 72 h; in short: as §2
DNA [9] = experiment: DNA alkylating activity in human GCPII negative 16HBE14o cells deficient of cathepsin B activity assessed as reduction in cell viability incubated for 72 hrs by MTS assay; format: functional; in short: as §2
DNA [10] = experiment: DNA alkylating activity in GCPII negative human PC3 cells exhibiting increased cathepsin B activity assessed as reduction in cell viability incubated for 72 hrs by MTS assay; format: functional; conditions: PC-3, 72 h; in short: as §2

NC(=O)c1cc2c3c(cc(O)c2[nH]1)N(C(=O)c1ccc(N)cc1)CC3CCl (stereo not given)
IC50 (DNA [1]): 25.5 nM | IC50 (DNA [2]): 6.1 nM | IC50 (DNA [3]): 15.7 nM | IC50 (DNA [4]): 2.3 nM | IC50 (DNA [5]): 181 nM | IC50 (DNA [6]): 36.6 nM | IC50 (DNA [7]): 22.5 nM | IC50 (DNA [8]): 7.3 nM | IC50 (DNA [9]): 85.4 nM | IC50 (DNA [10]): 4.7 nM
